ChEMBL document CHEMBL4219052, “Synthesis and biological evaluation of 6-substituted-5-fluorouridine ProTides” (Bioorg Med Chem, 2018)

How the values were obtained:
[1] = test system: SW-620; assay: Cytotoxicity against human SW620 cells after 72 hrs by MTS assay; assay type: functional, cell-based; details: SW-620, 72 h
In short: (§1)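 Commercial screen: tumour cells seeded at 0.5 to 100 x 10³ cells/well the day before dosing, then exposed 72 h to compound in duplicate, 9 serial 3.16-fold dilutions from 198 µM top concentration. MTS added for a further 4 h at 37 °C, absorbance read; IC50 taken as 50% inhibition of viability by curve fitting.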

[2] = test system: Chikungunya virus; assay: Antiviral activity against Chikungunya virus infected in African green monkey Vero cells assessed as reduction in virus-induced cytopathic effect pretreated for 1 hr followed by viral infection measured after 3 days by crystal violet staining based assay; assay type: functional, organism-based
[3] = test system: MIA PaCa-2; assay: Cytotoxicity against human MIAPaCa2 cells after 72 hrs by MTS assay; assay type: functional, cell-based; details: MIA PaCa-2, 72 h; in short: as §1
[4] = test system: RL; assay: Cytotoxicity against human RL cells after 72 hrs by MTS assay; assay type: functional, cell-based; in short: as §1
[5] = test system: MV4-11; assay: Cytotoxicity against human MV411 cells after 72 hrs by MTS assay; assay type: functional, cell-based; details: MV4-11, 72 h; in short: as §1
[6] = test system: MCF7; assay: Cytotoxicity against human MCF7 cells after 72 hrs by MTS assay; assay type: functional, cell-based; details: MCF7, 72 h; in short: as §1
[7] = Cytotoxicity against African green monkey Vero cells measured after 3 days by CelltiterGlo luminescence assay; assay type: cell-based; details: chlorocebus sabaeus
In short: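 Vero cells seeded and left overnight; growth medium then replaced by serial compound dilutions, added in triplicate; medium-only wells defined 0% cytotoxicity. On day 3 cells were lysed and ATP content measured by luciferase luminescence (CellTiter-Glo); CC50 obtained from a 4-PL curve fit.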

[8] = Cytotoxicity against human Hs445 cells after 72 hrs by MTS assay; assay type: functional, cell-based; details: Hs 445, 72 h; in short: as §1
[9] = test system: HEL 92.1.7; assay: Cytotoxicity against human HEL 92.1.7 cells after 72 hrs by MTS assay; assay type: functional, cell-based; details: HEL 92.1.7, 72 h; in short: as §1
[10] = Half life in acetone d6 at pH 7.6 Trizma buffer by 31P NMR analysis; assay type: physicochemical; details: Trizma buffer with acetone-d6, pH 7.6
In short: (§2)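 ProTide (5.0 mg) dissolved in acetone-d6 (0.15 mL) plus Trizma buffer pH 7.6 (0.30 mL), treated with carboxypeptidase Y; conversion followed by ³¹P NMR over 14 h.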

[11] = biological target: T1, Carboxypeptidase Y (Saccharomyces cerevisiae (strain ATCC 204508 / S288c) (Baker's yeast), UniProt P00729); assay: Prodrug activation assessed as yeast carboxypeptidase Y mediated (2S)-2-((((2R,3S,4R,5R)-5-(6-azido-5-fluoro-2,4-dioxo-3,4-dihydropyrimidin-1(2H)-yl)-3,4-dihydroxytetrahydrofuran-2-yl)methoxy)(hydroxy)phosphorylamino)propanoic acid formation at pH 7.6 measured within 60 mins by 31P NMR analysis; details: pH 7.6, 1 h; in short: as §2
T1 sequence (P00729 whole entry): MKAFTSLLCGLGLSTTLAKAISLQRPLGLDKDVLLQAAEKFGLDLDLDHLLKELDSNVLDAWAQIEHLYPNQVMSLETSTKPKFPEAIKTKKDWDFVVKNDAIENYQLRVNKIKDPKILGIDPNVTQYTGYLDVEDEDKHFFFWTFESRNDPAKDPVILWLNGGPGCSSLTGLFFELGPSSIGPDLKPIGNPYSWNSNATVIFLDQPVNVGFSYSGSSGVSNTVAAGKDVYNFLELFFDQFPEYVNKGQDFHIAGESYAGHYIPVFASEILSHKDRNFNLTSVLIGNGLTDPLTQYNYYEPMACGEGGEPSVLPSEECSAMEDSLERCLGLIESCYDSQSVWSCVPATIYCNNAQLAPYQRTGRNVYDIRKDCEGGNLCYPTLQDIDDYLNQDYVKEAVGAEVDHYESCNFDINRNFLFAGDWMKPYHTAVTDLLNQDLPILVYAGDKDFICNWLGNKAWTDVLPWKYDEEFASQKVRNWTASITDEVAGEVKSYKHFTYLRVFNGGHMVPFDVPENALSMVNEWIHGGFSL

[12] = biological target: T1, Carboxypeptidase Y; assay: Prodrug activation assessed as yeast carboxypeptidase Y mediated (2S)-2-((((2R,3S,4R,5R)-5-(6-azido-5-fluoro-2,4-dioxo-3,4-dihydropyrimidin-1(2H)-yl)-3,4-dihydroxytetrahydrofuran-2-yl)methoxy)(phenoxy)phosphorylamino)propanoic acid formation at pH 7.6 measured within 10 mins by 31P NMR analysis; details: pH 7.6, 10 min; in short: as §2
[13] = biological target: T1, Carboxypeptidase Y; assay: Prodrug activation assessed as yeast carboxypeptidase Y mediated diastereoisomer formation at pH 7.6 by 31P NMR analysis; in short: as §2

Structure (SMILES) | IC50 [1] | EC50 [2] | IC50 [3] | IC50 [4] | IC50 [5] | IC50 [6] | CC50 at 72 h [7] | IC50 [8] | IC50 [9] | half-life [10] | Drug metabolism [11] | Drug metabolism [12] | Drug metabolism [13]
CCCCCCOC(=O)[C@H](C)NP(=O)(OC[C@H]1O[C@@H](n2c(C)c(F)c(=O)[nH]c2=O)[C@H](O)[C@@H]1O)Oc1ccccc1 (stereo partly specified) | > 50 µM | > 200 µM | > 50 µM | > 50 µM | > 50 µM | > 50 µM | > 200 µM | > 50 µM | > 50 µM | – | – | – | –
C[C@H](NP(=O)(O)OC[C@H]1O[C@@H](n2c(N=[N+]=[N-])c(F)c(=O)[nH]c2=O)[C@H](O)[C@@H]1O)C(=O)O | – | – | – | – | – | – | – | – | – | < 5 min | 7.17 ppm | – | –
Cc1c(F)c(=O)[nH]c(=O)n1[C@@H]1O[C@H](COP(=O)(N[C@@H](C)C(=O)OCC(C)(C)C)Oc2cccc3ccccc23)[C@@H](O)[C@H]1O (stereo partly specified) | > 50 µM | > 200 µM | > 50 µM | > 50 µM | > 50 µM | > 50 µM | 81.3 µM | > 50 µM | > 50 µM | – | – | – | –
C[C@H](NP(=O)(OC[C@H]1O[C@@H](n2c(N=[N+]=[N-])c(F)c(=O)[nH]c2=O)[C@H](O)[C@@H]1O)Oc1ccccc1)C(=O)O (stereo partly specified) | – | – | – | – | – | – | – | – | – | – | – | 4.68 to 4.87 ppm | –
CCCCCOC(=O)[C@H](C)NP(=O)(OC[C@H]1O[C@@H](n2c(I)c(F)c(=O)[nH]c2=O)[C@H](O)[C@@H]1O)Oc1ccccc1 (stereo partly specified) | 1.12 µM | – | 1.31 µM | 0.8 µM | 0.2 µM | 7.83 µM | – | 2.6 µM | 0.5 µM | – | – | – | –
CCCCCCOC(=O)[C@H](C)NP(=O)(OC[C@H]1O[C@@H](n2c(N=[N+]=[N-])c(F)c(=O)[nH]c2=O)[C@H](O)[C@@H]1O)Oc1cccc2ccccc12 (stereo partly specified) | 21 µM | – | 24 µM | 9 µM | 6.2 µM | 31 µM | – | 6 µM | 10 µM | – | – | – | –
CCCCCCOC(=O)[C@H](C)NP(=O)(OC[C@H]1O[C@@H](n2c(N=[N+]=[N-])c(F)c(=O)[nH]c2=O)[C@H](O)[C@@H]1O)Oc1ccccc1 (stereo partly specified) | 38 µM | – | > 50 µM | 20 µM | 9 µM | > 50 µM | – | 18 µM | 39 µM | – | – | – | 3.64 to 3.82 ppm
Cc1c(F)c(=O)[nH]c(=O)n1[C@@H]1O[C@H](COP(=O)(N[C@@H](C)C(=O)OCc2ccccc2)Oc2ccccc2)[C@@H](O)[C@H]1O (stereo partly specified) | > 50 µM | – | > 50 µM | > 50 µM | > 50 µM | > 50 µM | – | > 50 µM | > 50 µM | – | – | – | –
Cc1c(F)c(=O)[nH]c(=O)n1[C@@H]1O[C@H](COP(=O)(N[C@@H](C)C(=O)OCc2ccccc2)Oc2cccc3ccccc23)[C@@H](O)[C@H]1O (stereo partly specified) | > 50 µM | > 200 µM | > 50 µM | > 50 µM | > 50 µM | > 50 µM | > 200 µM | > 50 µM | > 50 µM | – | – | – | –
C[C@H](NP(=O)(OC[C@H]1O[C@@H](n2c(I)c(F)c(=O)[nH]c2=O)[C@H](O)[C@@H]1O)Oc1ccccc1)C(=O)OC1CCCCC1 (stereo partly specified) | 4.84 µM | – | 4.57 µM | 2.6 µM | 0.74 µM | 8.12 µM | – | 3.8 µM | 4.1 µM | – | – | – | –
